{"data": "Assay results collected from several papers", "organism": "Staphylococcus aureus", "note": "Protocols differ between the studies behind these lines."}
{"SMILES": "Cc1ccc2nc(-n3nc(C(C)C)c4c3-c3ccccc3C4=O)sc2c1", "test": "microbial growth, well diffusion", "test system": "NCIM5021", "setting": "1000 µg/mL", "measurement": "inhibition zone", "value": "14 mm"}
{"SMILES": "CC(C)c1cccc(=O)c(O)c1", "test": "microbial growth, broth dilution", "test system": "ATCC29213", "measurement": "MIC80", "value": "66.7 µM"}
{"SMILES": "CCCCCCCCCCCCCC(O)CC(O)CO (stereo not shown)", "test": "microbial growth, broth dilution", "test system": "ATCC29213", "measurement": "IC50", "value": "17.2 µg/mL"}
{"SMILES": "[H]/N=C(/N)N[C@H]1[C@H](O)[C@@H](O)[C@H](O[C@@H]2O[C@@H](C)[C@](O)(C=O)[C@H]2O[C@@H]2O[C@@H](CO)[C@H](O)[C@@H](O)[C@@H]2NC)[C@@H](N/C(N)=N\\[H])[C@@H]1O", "test": "microbial growth, well diffusion", "test system": "NCIM5021", "setting": "250 µg/mL", "measurement": "inhibition zone", "value": "22 mm"}
{"SMILES": "CC[C@H](C)[C@H](NC(=O)OCC1c2ccccc2-c2ccccc21)C(=O)Sc1cccccc1=O", "test": "microbial growth, broth dilution", "test system": "ATCC29213", "measurement": "MIC80", "value": "> 100 µM"}
{"SMILES": "O=C(O)CN1C(=O)/C(=C/c2c3ccccc3c(-c3ccc(N(c4ccccc4)c4ccccc4)cc3)c3ccccc23)NC1=S", "test": "microbial killing, broth dilution", "test system": "ATCC25923", "measurement": "MBC", "value": "> 1000 µg/mL"}
{"SMILES": "Cc1cc(Nc2cc(N3CCN(C)CC3)nc(/C=C/c3ccccc3)n2)n[nH]1", "test": "microbial growth", "test system": "NCTC8325", "measurement": "MIC", "value": "> 30 µM"}
{"SMILES": "O=C1NC(=S)S/C1=C\\c1c2ccccc2c(-c2ccc(N(c3ccccc3)c3ccccc3)cc2)c2ccccc12", "test": "microbial killing, broth dilution", "test system": "ATCC25923", "measurement": "MBC", "value": "> 1000 µg/mL"}
{"SMILES": "CO[C@H]1C[C@@H]2CC[C@@H](C)[C@@](O)(O2)C(=O)C(=O)N2CCCC[C@H]2C(=O)O[C@H]([C@H](C)C[C@@H]2CC[C@@H](OC(=O)C(C)(CO)CO)[C@H](OC)C2)CC(=O)[C@H](C)/C=C(\\C)[C@@H](O)[C@@H](OC)C(=O)[C@H](C)C[C@H](C)/C=C/C=C/C=C/1C", "test": "microbial growth", "test system": "NCTC8325", "measurement": "MIC", "value": "> 30 µM"}
{"SMILES": "O=C(O)CN1C(=O)/C(=C/c2ccc(-c3ccc(N(c4ccccc4)c4ccccc4)cc3)c3ccccc23)SC1=S", "test": "microbial killing, broth dilution", "test system": "ATCC6538", "measurement": "MBC", "value": "> 1000 µg/mL"}
{"SMILES": "CC1COc2c(N3CCN(C)CC3)c(F)cc3c(=O)c(C(=O)O)cn1c23 (stereo not shown)", "test": "microbial growth", "test system": "NCTC8325", "measurement": "MIC", "value": "0.5 to 2 µM"}
{"SMILES": "CC(C)Cc1nn(-c2nc3ccc(Br)cc3s2)c2c1C(=O)c1ccccc1-2", "test": "microbial growth, well diffusion", "test system": "NCIM5021", "setting": "250 µg/mL", "measurement": "inhibition zone", "value": "11 mm"}
{"SMILES": "C#CCCCCCCCCC=CCC(O)CC(O)CO (stereo not shown)", "test": "microbial growth, broth dilution", "test system": "ATCC33591 MRSA", "setting": "drug-resistant strain", "measurement": "IC50", "value": "> 200 µg/mL"}
{"SMILES": "O=C(O)CN1C(=O)/C(=C/c2ccc(-c3ccc(N(c4ccccc4)c4ccccc4)cc3)cc2)SC1=S", "test": "microbial killing, broth dilution", "test system": "ATCC6538", "measurement": "MBC", "value": "7.8 µg/mL"}
{"SMILES": "CCn1c(-c2nonc2N)nc2c(C#CC(C)(C)O)ncc(OC[C@H]3CCCNC3)c21", "test": "microbial growth", "test system": "NCTC8325", "measurement": "MIC", "value": "> 30 µM"}
{"SMILES": "O=C(O)CN1C(=O)/C(=C/c2ccc(-c3ccc(N(c4ccccc4)c4ccccc4)cc3)cc2)NC1=S", "test": "microbial killing, broth dilution", "test system": "ATCC43300", "measurement": "MBC", "value": "3.9 µg/mL"}
{"SMILES": "CNC(=O)c1cc(Oc2ccc(NC(=O)Nc3ccc(Oc4ccccc4)cc3)cc2)ccn1", "test": "microbial growth", "test system": "NCTC8325", "measurement": "MIC", "value": "> 100 µM"}
{"SMILES": "CCOC(=O)C1=C(C)N2NC(C)(c3ccccc3O)N(C(Cc3c[nH]c4ccccc34)C(=O)O)C2=NC1c1ccc(Cl)cc1 (stereo not shown)", "test": "microbial growth", "test system": "ATCC25923", "setting": "15 µg/mL, 24 h", "measurement": "inhibition zone", "value": "30 mm"}
{"SMILES": "Cc1nn(-c2nc3ccc(Br)cc3s2)c2c1C(=O)c1ccccc1-2", "test": "microbial growth, well diffusion", "test system": "NCIM5021", "setting": "1000 µg/mL", "measurement": "inhibition zone", "value": "12 mm"}
{"SMILES": "CN[C@H](CC(C)C)C(=O)N[C@H]1C(=O)N[C@@H](CC(N)=O)C(=O)N[C@H]2C(=O)N[C@H]3C(=O)N[C@H](C(=O)N[C@H](C(=O)O)c4cc(O)cc(O)c4-c4cc3ccc4O)[C@H](O)c3ccc(c(Cl)c3)Oc3cc2cc(c3O[C@@H]2O[C@H](CO)[C@@H](O)[C@H](O)[C@H]2O[C@H]2C[C@](C)(N)[C@H](O)[C@H](C)O2)Oc2ccc(cc2Cl)[C@H]1O", "test": "microbial growth, disc diffusion", "test system": "ATCC29213", "setting": "125 µg/disc, 24 h", "measurement": "inhibition zone", "value": "20 mm"}
{"SMILES": "N#C/C(=C\\c1ccc(O)c(O)c1)C(=O)NCc1ccccc1", "test": "microbial growth", "test system": "NCTC8325", "measurement": "MIC", "value": "> 30 µM"}
{"SMILES": "Cc1nn(-c2nc3ccccc3s2)c2c1C(=O)c1ccccc1-2", "test": "microbial growth, well diffusion", "test system": "NCIM5021", "setting": "500 µg/mL", "measurement": "inhibition zone", "value": "11 mm"}
{"SMILES": "Cc1ccc2nc(-c3ccncc3)[nH]c2c1", "test": "microbial growth, broth dilution", "test system": "ATCC29213 MSSA", "measurement": "MIC", "value": "64 µg/mL"}
{"SMILES": "O=c1cccccc1Sc1cccccc1=O", "test": "microbial growth, broth dilution", "test system": "ATCC29213", "measurement": "MIC80", "value": "> 100 µM"}
{"SMILES": "O=C1NC(=S)S/C1=C\\c1ccc(-c2ccc(N(c3ccccc3)c3ccccc3)cc2)cc1", "test": "microbial killing, broth dilution", "test system": "ATCC6538", "measurement": "MBC", "value": "> 1000 µg/mL"}
{"SMILES": "Cc1nc(Nc2ncc(C(=O)Nc3c(C)cccc3Cl)s2)cc(N2CCN(CCO)CC2)n1", "test": "microbial growth", "test system": "NCTC8325", "measurement": "MIC", "value": "> 30 µM"}
{"SMILES": "O=C(O)CN1C(=O)/C(=C/c2ccc(-c3ccc(N(c4ccccc4)c4ccccc4)cc3)c3ccccc23)NC1=S", "test": "microbial killing, broth dilution", "test system": "ATCC25923", "measurement": "MBC", "value": "> 1000 µg/mL"}
{"SMILES": "Cc1nn(-c2nc3ccc(Cl)cc3s2)c2c1C(=O)c1ccccc1-2", "test": "microbial growth, well diffusion", "test system": "NCIM5021", "setting": "1000 µg/mL", "measurement": "inhibition zone", "value": "11 mm"}
{"SMILES": "C#CCCCCC(=O)NC(C)C", "test": "microbial growth", "test system": "NCTC8325", "measurement": "MIC", "value": "> 100 µM"}
{"SMILES": "O=C(N/N=C/c1ccc([N+](=O)[O-])o1)c1ccc(O)cc1", "test": "microbial growth", "test system": "ATCC700699", "measurement": "MIC90", "value": "15.6 µg/mL"}
{"SMILES": "COc1ccc2nc(-n3nc(CC(C)C)c4c3-c3ccccc3C4=O)sc2c1", "test": "microbial growth, well diffusion", "test system": "NCIM5021", "setting": "125 µg/mL", "measurement": "inhibition zone", "value": "12 mm"}
{"SMILES": "CC1(C)S[C@@H]2[C@H](NC(=O)[C@H](N)c3ccccc3)C(=O)N2[C@H]1C(=O)O", "test": "microbial growth, agar dilution", "test system": "ATCC25923", "setting": "26.93 µM", "measurement": "inhibition", "value": "100%"}
{"SMILES": "Cc1ccc2nc(-n3nc(CC(C)C)c4c3-c3ccccc3C4=O)sc2c1", "test": "microbial growth, well diffusion", "test system": "NCIM5021", "setting": "250 µg/mL", "measurement": "inhibition zone", "value": "11 mm"}
{"SMILES": "O=C1NC(=S)N/C1=C\\c1ccc(-c2ccc(N(c3ccccc3)c3ccccc3)cc2)c2ccccc12", "test": "microbial killing, broth dilution", "test system": "ATCC6538", "measurement": "MBC", "value": "> 1000 µg/mL"}
